Experimental data published in ChEMBL document CHEMBL3286372, “Design, synthesis and structure-activity relationship of novel semi-synthetic flavonoids as antiproliferative agents” (2014).

Columns and labels:
K562 = experiment: Growth inhibition of human K562 cells at 10 uM after 48 hrs by sulforhodamine B assay relative to control; format: functional; details: K562, 48 h, read-out: GI
Method in brief: (§1)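 NCI-60 primary screen at a single dose of 10 µM with 48 h continuous exposure. Growth or viability read by sulforhodamine B protein staining and expressed as percent growth inhibition versus untreated cells.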

NCI-H522 = experiment: Growth inhibition of human NCI-H522 cells at 10 uM after 48 hrs by sulforhodamine B assay relative to control; format: functional; details: NCI-H522, 48 h, read-out: GI
Method in brief: (§2)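 NCI-60 primary screen at a single 10 µM dose. Continuous 48 h exposure, with growth or viability estimated by sulforhodamine B protein staining. Reported as percent growth inhibition of treated cells relative to untreated growth.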

HT-29 = experiment: Growth inhibition of human HT-29 cells at 10 uM after 48 hrs by sulforhodamine B assay relative to control; format: functional; details: HT-29, 48 h, read-out: GI; method in brief: as §1
Ehrlich = experiment: Antitumor activity against mouse EAC cells allografted in BALB mouse assessed as tumor growth inhibition at 6 mg/kg, ip for 5 days relative to control; format: functional; details: 120 h, route intraperitoneal, read-out: TGI
Method in brief: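 Female BALB mice; Ehrlich ascites carcinoma cells, 2×10^5 cells/mouse in 0.2 ml saline, injected s.c. into the left hind leg and grown 2 wk. Daily i.p. saline (control), 3 or 6 mg/kg for 5 days. Caliper size V = 0.4×a(b)^2, taken just before the first dose and 24 h after the last. Mean ± SEM, n = 6; ANOVA with Tukey-Kramer.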

Mus musculus = experiment: Increase in GSK-3beta level in tumor of BALB mouse allografted with mouse EAC cells at 6 mg/kg, ip for 5 days by competitive ELISA relative to control; format: functional, Ehrlich; details: route intraperitoneal
Method in brief: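 Female BALB mice bearing subcutaneous EAC tumours (2×10^5 cells in left hind leg, grown 2 wk). Dosed i.p. daily for 5 days; controls received saline. Excised tumours washed in cold saline and homogenised at 10% in PBS. GSK-3β measured by competitive ELISA, samples in duplicate. Change versus untreated controls, mean ± SEM, n = 6.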

IGROV-1 = experiment: Growth inhibition of human IGROV1 cells at 10 uM after 48 hrs by sulforhodamine B assay relative to control; format: functional; details: IGROV-1, 48 h, read-out: GI; method in brief: as §1
786-0 = experiment: Growth inhibition of human 786-0 cells at 10 uM after 48 hrs by sulforhodamine B assay relative to control; format: functional; details: 786-0, 48 h, read-out: GI; method in brief: as §1
[1] = Growth inhibition of human RXF393 cells at 10 uM after 48 hrs by sulforhodamine B assay relative to control; format: functional; details: RXF 393, 48 h, read-out: GI; method in brief: as §2
[2] = Growth inhibition of human HOP92 cells at 10 uM after 48 hrs by sulforhodamine B assay relative to control; format: functional; details: HOP-92, 48 h, read-out: GI; method in brief: as §1
SF-268 = experiment: Growth inhibition of human SF268 cells at 10 uM after 48 hrs by sulforhodamine B assay relative to control; format: functional; details: SF-268, 48 h, read-out: GI; method in brief: as §2

Compound: COc1c2occc2c(OC)c2c(=O)c(CN3CCOCC3)c(/C=C/c3ccc(N(C)C)cc3)oc12
- inhibition of growth at 10 µM (K562): 84%
- inhibition of growth at 10 µM (NCI-H522): 84%
- inhibition of growth at 10 µM (HT-29): 82%
- inhibition in vivo at 6 mg/kg (Ehrlich): 57.1%
- Activity (Mus musculus): 197.2%
- inhibition of growth at 10 µM (IGROV-1): 78%
- inhibition of growth at 10 µM (786-0): 95%

Compound: C=CCc1c2c(c(OC)c3ccoc13)C(=O)/C(=C/c1ccccc1OC)O2
- inhibition of growth at 10 µM [1]: 75%

Compound: COc1c2occc2c(OC)c2c(=O)c(CN3CCOCC3)c(/C=C/c3ccc(Cl)cc3)oc12
- inhibition of growth at 10 µM [2]: 95%
- inhibition of growth at 10 µM (SF-268): 67%
